Data taken from ChEMBL document CHEMBL1145082 (J Med Chem, 2003).

Legend:
[1] = target: 3-phosphoinositide-dependent protein kinase 1 (Homo sapiens) (UniProt O15530); assay: Inhibition of human 3-phosphoinositide-dependent protein kinase 1 at 10 uM; design: scale not given: the % may be the effect or the level left
Summary of the method: (§1)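 Outsourced selectivity panel. Each kinase phosphorylated its own peptide or protein substrate in the presence of 10 µM compound and 10 µM ATP, within the linear time range. Activity given as mean percent of control incubations from duplicate determinations.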

[2] = Increased glycogen synthase activity in HEK293 cells; format: functional, cell-based; details: Homo sapiens
Summary of the method: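 HEK293 cells starved of serum and glucose for 3 h, then exposed to compound or vehicle for 90 min at 37 °C. Cells lysed by three freeze–thaw cycles and lysates clarified. GS activity read as 14C-UDP-glucose incorporation into glycogen, with and without glucose 6-phosphate. EC50 from 6–10 concentrations; ≥3 experiments in duplicate; mean ± SEM.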

[3] = target: Platelet-derived growth factor receptor alpha (Homo sapiens) (UniProt P16234); assay: Inhibition of Platelet-derived growth factor receptor alpha at 10 uM; design: scale not given: the % may be the effect or the level left; summary of the method: as §1
Sequence of Platelet-derived growth factor receptor alpha (Homo sapiens) (P16234 whole entry): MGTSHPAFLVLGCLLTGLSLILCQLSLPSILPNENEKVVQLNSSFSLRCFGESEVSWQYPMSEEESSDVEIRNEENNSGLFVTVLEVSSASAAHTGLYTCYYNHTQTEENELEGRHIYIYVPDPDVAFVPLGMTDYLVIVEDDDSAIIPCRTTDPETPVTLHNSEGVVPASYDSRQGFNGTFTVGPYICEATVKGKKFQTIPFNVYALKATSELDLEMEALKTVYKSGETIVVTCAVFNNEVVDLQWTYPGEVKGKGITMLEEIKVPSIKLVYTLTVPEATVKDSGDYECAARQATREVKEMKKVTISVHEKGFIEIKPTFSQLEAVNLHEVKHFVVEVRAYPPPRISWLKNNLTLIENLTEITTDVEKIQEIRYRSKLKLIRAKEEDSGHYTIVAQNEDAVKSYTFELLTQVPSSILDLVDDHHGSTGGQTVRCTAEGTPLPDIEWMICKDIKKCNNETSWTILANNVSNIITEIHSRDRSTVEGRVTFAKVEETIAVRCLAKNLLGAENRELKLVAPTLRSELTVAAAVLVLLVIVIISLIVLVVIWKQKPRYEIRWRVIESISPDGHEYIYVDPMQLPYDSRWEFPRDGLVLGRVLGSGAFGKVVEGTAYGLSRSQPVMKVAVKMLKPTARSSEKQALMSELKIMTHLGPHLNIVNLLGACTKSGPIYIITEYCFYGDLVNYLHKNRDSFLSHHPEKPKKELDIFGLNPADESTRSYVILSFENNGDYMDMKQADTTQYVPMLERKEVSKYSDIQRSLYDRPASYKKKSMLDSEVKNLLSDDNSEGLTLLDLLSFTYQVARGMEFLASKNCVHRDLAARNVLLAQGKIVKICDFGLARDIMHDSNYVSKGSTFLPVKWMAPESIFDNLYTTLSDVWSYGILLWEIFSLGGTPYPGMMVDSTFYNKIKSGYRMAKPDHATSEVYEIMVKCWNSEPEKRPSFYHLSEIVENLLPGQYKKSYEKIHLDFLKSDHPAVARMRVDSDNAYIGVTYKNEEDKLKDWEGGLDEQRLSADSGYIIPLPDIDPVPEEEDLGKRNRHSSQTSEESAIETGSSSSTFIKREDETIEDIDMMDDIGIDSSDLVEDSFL

[4] = target: Inhibitor of nuclear factor kappa-B kinase subunit alpha (Homo sapiens) (UniProt O15111); assay: Inhibition of I kappa-B kinase alpha (IKK) at 10 uM; design: scale not given: the % may be the effect or the level left; summary of the method: as §1
[5] = target: Tyrosine-protein kinase Blk (Homo sapiens) (UniProt P51451); assay: Inhibition of Blk (B lymphocyte kinase) at 10 uM; design: scale not given: the % may be the effect or the level left; summary of the method: as §1
Bos taurus = species on record: Bos taurus; assay: Inhibition of bovine Protein kinase A at 10 uM; design: scale not given: the % may be the effect or the level left; summary of the method: as §1
[6] = target: Tyrosine-protein kinase SYK (Homo sapiens) (UniProt P43405); assay: Inhibition of Syk protein tyrosine kinase at 10 uM; design: scale not given: the % may be the effect or the level left; summary of the method: as §1
[7] = target: Protein kinase C theta type (Homo sapiens, UniProt Q04759); assay: Inhibition of Protein kinase C theta
Summary of the method: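 Recombinant human PKCθ (5–10 mU) with histone H1 (0.1 mg/mL) and 33P-ATP, total ATP 10 µM, in 8 mM MOPS pH 7.0, 0.2 mM EDTA, 10 mM Mg acetate. Run 40 min at room temperature, stopped with phosphoric acid, then P30 filter counting. IC50 from 6–10 concentrations; ≥3 experiments in duplicate; ± SEM.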

[8] = target: Serine/threonine-protein kinase Chk1 (Homo sapiens) (UniProt O14757); assay: Inhibition of human Serine/threonine-protein kinase Chk1 at 10 uM; design: scale not given: the % may be the effect or the level left
Sequence of Serine/threonine-protein kinase Chk1 (Homo sapiens) (O14757 whole entry): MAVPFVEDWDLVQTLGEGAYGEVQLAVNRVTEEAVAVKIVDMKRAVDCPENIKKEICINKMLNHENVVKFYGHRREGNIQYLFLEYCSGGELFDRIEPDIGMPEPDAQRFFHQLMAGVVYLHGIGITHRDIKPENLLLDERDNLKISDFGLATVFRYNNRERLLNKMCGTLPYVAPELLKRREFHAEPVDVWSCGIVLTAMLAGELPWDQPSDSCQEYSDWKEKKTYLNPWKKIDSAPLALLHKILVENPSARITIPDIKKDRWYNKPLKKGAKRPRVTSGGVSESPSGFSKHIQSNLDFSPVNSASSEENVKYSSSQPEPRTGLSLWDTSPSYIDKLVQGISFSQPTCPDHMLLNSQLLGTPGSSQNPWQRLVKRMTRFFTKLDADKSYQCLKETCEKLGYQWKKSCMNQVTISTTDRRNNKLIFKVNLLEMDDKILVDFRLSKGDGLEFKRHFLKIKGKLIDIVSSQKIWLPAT
Summary of the method: (§2)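 Upstate kinase selectivity panel: each kinase phosphorylated its peptide or protein substrate with 10 µM compound present and 10 µM ATP. Reactions were linear with time. Activity is reported as the mean percentage of control incubations, from duplicate determinations.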

Saccharomyces cerevisiae = assay: Inhibition of yeast Casein kinase I at 10 uM; design: scale not given: the % may be the effect or the level left; summary of the method: as §2
[9] = target: Cyclin-dependent kinase 2/cyclin E (Homo sapiens) (UniProt P24864+P24941+O96020); assay: Inhibition of Cyclin-dependent kinase 2-cyclin E at 10 uM; format: protein-complex assay; design: scale not given: the % may be the effect or the level left; summary of the method: as §1
[10] = target: Dual specificity mitogen-activated protein kinase kinase 7 (Homo sapiens) (UniProt O14733); assay: Inhibition of human Mitogen activated protein kinase kinase 7 beta at 10 uM; design: scale not given: the % may be the effect or the level left; summary of the method: as §1
[11] = target: MAP kinase-activated protein kinase 2 (Homo sapiens) (UniProt P49137); assay: Inhibition of human MAP kinase-activated protein kinase 2 at 10 uM; design: scale not given: the % may be the effect or the level left; summary of the method: as §1
[12] = target: T1, Protein kinase C beta type (Homo sapiens, UniProt P05771); assay: Inhibition of Protein kinase C beta 2
Summary of the method: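 Recombinant human PKCα, PKCγ or PKCβII (5–10 mU) phosphorylating histone H1 (0.1 mg/mL) with 33P-ATP, total ATP 10 µM. Buffer 50 mM Hepes pH 7.4 with Triton X-100, CaCl2, Mg acetate, phosphatidylserine and diacylglycerol. Run 40 min at room temperature, stopped with phosphoric acid, then P30 filter counting.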
Target sequence in this assay (P05771 whole entry): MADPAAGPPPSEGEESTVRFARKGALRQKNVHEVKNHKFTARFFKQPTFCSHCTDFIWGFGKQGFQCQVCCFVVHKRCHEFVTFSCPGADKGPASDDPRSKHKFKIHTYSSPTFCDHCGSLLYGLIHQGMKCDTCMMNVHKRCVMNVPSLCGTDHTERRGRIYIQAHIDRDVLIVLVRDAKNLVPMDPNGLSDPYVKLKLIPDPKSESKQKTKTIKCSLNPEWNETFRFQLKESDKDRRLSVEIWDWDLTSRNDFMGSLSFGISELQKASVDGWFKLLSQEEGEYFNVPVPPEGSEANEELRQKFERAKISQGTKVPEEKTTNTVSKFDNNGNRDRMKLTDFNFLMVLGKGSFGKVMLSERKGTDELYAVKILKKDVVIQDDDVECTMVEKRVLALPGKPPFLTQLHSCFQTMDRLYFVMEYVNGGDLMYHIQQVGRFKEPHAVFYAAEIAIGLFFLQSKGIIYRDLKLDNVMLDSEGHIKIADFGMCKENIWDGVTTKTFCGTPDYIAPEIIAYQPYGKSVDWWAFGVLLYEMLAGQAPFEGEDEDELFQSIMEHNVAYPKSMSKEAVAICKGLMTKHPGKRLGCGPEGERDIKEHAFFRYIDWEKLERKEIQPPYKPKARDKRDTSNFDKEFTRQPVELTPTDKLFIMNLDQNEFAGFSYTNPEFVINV

[13] = target: Cyclin-dependent kinase 2 (Homo sapiens, UniProt P24941); assay: Inhibition of Cyclin-dependent kinase 2 (CDK2)
Summary of the method: (§3)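 Reaction started with 30–150 ng kinase, run 1 h at 30 °C. Peptides captured on streptavidin plates and counted. IC50 from 6–10 concentrations; ≥3 experiments in duplicate; ± SEM.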

[14] = target: CDK6/cyclin D3 (Homo sapiens) (UniProt P30281+Q00534); assay: Inhibition of Cyclin-dependent kinase 6-cyclin D3 at 10 uM; format: protein-complex assay; design: scale not given: the % may be the effect or the level left; summary of the method: as §1
[15] = Inhibition of Casein Kinase I; design: species or system Rattus norvegicus; summary of the method: as §3
[16] = Inhibitory activity against Protein kinase A was determined
[17] = target: Cyclin-dependent kinase 7/ cyclin H (Homo sapiens) (UniProt P51946+P50613); assay: Inhibition of cyclin-dependent kinase 7-cyclin H at 10 uM; format: protein-complex assay; design: scale not given: the % may be the effect or the level left; summary of the method: as §1
[18] = target: Cyclin-dependent kinase 1 (Homo sapiens, UniProt P06493); assay: Inhibition of Cyclin-dependent kinase 1; summary of the method: as §3
Sequence of Cyclin-dependent kinase 1 (P06493 whole entry): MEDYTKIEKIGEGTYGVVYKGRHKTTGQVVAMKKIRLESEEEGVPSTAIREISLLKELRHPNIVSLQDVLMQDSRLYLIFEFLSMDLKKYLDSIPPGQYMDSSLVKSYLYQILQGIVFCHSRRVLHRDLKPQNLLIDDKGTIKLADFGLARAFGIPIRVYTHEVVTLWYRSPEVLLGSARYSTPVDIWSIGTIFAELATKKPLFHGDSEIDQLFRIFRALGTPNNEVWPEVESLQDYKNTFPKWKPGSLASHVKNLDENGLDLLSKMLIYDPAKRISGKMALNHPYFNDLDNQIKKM

[19] = target: Tyrosine-protein kinase Lyn (Homo sapiens) (UniProt P07948); assay: Inhibition of Protein tyrosine kinase Lyn at 10 uM; design: scale not given: the % may be the effect or the level left; summary of the method: as §1
Sequence of Tyrosine-protein kinase Lyn (Homo sapiens) (P07948 2-512 limits assumed): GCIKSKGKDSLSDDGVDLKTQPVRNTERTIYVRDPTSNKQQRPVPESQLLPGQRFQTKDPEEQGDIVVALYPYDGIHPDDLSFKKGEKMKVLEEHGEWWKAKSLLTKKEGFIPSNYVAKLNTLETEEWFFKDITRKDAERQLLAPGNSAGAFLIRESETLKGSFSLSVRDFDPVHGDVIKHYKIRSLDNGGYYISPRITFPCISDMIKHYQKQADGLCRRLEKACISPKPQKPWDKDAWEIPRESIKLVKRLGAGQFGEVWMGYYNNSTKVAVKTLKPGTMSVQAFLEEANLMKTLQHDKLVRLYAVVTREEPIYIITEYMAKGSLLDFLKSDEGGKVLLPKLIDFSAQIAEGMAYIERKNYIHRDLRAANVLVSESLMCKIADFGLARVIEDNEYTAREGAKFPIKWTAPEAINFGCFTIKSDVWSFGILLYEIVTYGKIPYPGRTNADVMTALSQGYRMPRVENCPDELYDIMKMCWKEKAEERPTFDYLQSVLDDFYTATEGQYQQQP

[20] = target: RAF proto-oncogene serine/threonine-protein kinase (Homo sapiens) (UniProt P04049); assay: Inhibition of human RAF proto-oncogene serine/threonine-protein kinase (c-RAF) at 10 uM; design: scale not given: the % may be the effect or the level left; summary of the method: as §1
Sequence of RAF proto-oncogene serine/threonine-protein kinase (Homo sapiens) (P04049 whole entry): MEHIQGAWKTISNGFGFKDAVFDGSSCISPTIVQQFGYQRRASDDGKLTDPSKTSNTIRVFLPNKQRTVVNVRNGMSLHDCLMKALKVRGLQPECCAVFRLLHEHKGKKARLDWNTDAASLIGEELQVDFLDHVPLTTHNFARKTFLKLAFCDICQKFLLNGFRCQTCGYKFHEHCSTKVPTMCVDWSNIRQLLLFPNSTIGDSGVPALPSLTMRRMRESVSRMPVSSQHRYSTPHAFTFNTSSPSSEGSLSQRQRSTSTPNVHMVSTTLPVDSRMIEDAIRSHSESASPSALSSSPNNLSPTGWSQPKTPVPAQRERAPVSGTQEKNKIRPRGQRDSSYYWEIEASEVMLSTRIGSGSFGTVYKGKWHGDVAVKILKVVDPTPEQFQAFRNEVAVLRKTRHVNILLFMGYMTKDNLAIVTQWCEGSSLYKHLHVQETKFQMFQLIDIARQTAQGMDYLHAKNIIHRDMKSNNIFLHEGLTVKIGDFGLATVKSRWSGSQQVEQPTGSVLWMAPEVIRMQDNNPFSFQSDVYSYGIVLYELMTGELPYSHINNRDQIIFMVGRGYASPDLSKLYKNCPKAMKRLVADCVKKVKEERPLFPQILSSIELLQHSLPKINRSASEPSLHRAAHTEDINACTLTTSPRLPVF

[21] = target: T1, Protein kinase C beta type; assay: Inhibition of human Protein kinase C beta 2 at 10 uM; design: scale not given: the % may be the effect or the level left; summary of the method: as §1
[22] = target: Dual specificity mitogen-activated protein kinase kinase 6 (Homo sapiens) (UniProt P52564); assay: Inhibition of human Mitogen activated protein kinase kinase 6 at 10 uM; design: scale not given: the % may be the effect or the level left; summary of the method: as §1
[23] = target: Fibroblast growth factor receptor 3 (Homo sapiens) (UniProt P22607); assay: Inhibition of Fibroblast growth factor receptor 3 at 10 uM; design: scale not given: the % may be the effect or the level left; summary of the method: as §1
Sequence of Fibroblast growth factor receptor 3 (Homo sapiens) (P22607 23-806 limits assumed): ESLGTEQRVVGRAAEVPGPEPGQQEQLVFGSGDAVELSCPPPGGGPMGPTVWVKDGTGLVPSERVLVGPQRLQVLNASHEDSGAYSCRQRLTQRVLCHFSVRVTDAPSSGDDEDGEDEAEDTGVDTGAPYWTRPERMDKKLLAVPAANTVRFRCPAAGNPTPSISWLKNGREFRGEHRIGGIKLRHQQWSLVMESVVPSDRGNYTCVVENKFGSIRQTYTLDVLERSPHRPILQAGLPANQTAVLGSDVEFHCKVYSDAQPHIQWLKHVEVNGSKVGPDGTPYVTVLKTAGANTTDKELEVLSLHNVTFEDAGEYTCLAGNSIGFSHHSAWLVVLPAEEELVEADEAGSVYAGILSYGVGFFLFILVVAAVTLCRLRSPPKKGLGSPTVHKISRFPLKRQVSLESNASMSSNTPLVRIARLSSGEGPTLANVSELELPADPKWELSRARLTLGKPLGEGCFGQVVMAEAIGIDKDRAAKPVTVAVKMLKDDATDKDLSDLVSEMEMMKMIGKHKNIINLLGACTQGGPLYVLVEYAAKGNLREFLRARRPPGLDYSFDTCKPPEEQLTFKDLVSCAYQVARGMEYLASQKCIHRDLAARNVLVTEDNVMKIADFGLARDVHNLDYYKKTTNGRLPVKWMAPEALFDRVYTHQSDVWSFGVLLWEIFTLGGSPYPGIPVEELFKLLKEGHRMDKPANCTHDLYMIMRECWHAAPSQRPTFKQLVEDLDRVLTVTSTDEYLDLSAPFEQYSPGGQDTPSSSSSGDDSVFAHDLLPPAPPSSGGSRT

[24] = target: Ribosomal protein S6 kinase alpha-5 (Homo sapiens) (UniProt O75582); assay: Inhibition of human MSK-1 kinase at 10 uM; design: scale not given: the % may be the effect or the level left; summary of the method: as §1
[25] = target: Ribosomal protein S6 kinase (P70S6K) (Homo sapiens) (UniProt Q9UBS0+P23443); assay: Inhibition of human Ribosomal protein S6 kinase (p70S6K) at 10 uM; format: protein-complex assay; design: scale not given: the % may be the effect or the level left; summary of the method: as §2
[26] = target: Calcium/calmodulin-dependent protein kinase type IV (Homo sapiens) (UniProt Q16566); assay: Inhibition of Calcium/calmodulin-dependent protein kinase type IV at 10 uM; design: scale not given: the % may be the effect or the level left; summary of the method: as §1
[27] = target: Tyrosine-protein kinase Lck (Homo sapiens) (UniProt P06239); assay: Inhibition of human p56 Lck tyrosine kinase at 10 uM; design: scale not given: the % may be the effect or the level left; summary of the method: as §2
[28] = target: Platelet-derived growth factor receptor beta (Homo sapiens) (UniProt P09619); assay: Inhibition of Platelet-derived growth factor receptor beta at 10 uM; design: scale not given: the % may be the effect or the level left; summary of the method: as §1
[29] = target: Insulin-like growth factor 1 receptor (Homo sapiens) (UniProt P08069); assay: Inhibition of Type 1 insulin like growth factor receptor at 10 uM; design: scale not given: the % may be the effect or the level left; summary of the method: as §1
[30] = target: Protein kinase C alpha type (Homo sapiens, UniProt P17252); assay: Inhibition of human Protein kinase C alpha at 10 uM; design: scale not given: the % may be the effect or the level left; summary of the method: as §1
[31] = target: Tyrosine-protein kinase Fyn (Homo sapiens) (UniProt P06241); assay: Inhibition of human Fyn tyrosine kinase at 10 uM; design: scale not given: the % may be the effect or the level left; summary of the method: as §1
[32] = target: Mitogen-activated protein kinase 9 (Homo sapiens) (UniProt P45984); assay: Inhibition of human c-Jun N-terminal kinase 2-alpha 2 at 10 uM; design: scale not given: the % may be the effect or the level left; summary of the method: as §2
[33] = target: RAC-beta serine/threonine-protein kinase (Homo sapiens) (UniProt P31751); assay: Inhibition of Protein kinase B beta at 10 uM; design: scale not given: the % may be the effect or the level left; summary of the method: as §1
[34] = target: CDK3/cyclin E (Homo sapiens) (UniProt P24864+O96020+Q00526); assay: Inhibition of cyclin-dependent kinase 3-cyclin E at 10 uM; format: protein-complex assay; design: scale not given: the % may be the effect or the level left; summary of the method: as §1

Sequence of 3-phosphoinositide-dependent protein kinase 1 (Homo sapiens) (O15530 whole entry): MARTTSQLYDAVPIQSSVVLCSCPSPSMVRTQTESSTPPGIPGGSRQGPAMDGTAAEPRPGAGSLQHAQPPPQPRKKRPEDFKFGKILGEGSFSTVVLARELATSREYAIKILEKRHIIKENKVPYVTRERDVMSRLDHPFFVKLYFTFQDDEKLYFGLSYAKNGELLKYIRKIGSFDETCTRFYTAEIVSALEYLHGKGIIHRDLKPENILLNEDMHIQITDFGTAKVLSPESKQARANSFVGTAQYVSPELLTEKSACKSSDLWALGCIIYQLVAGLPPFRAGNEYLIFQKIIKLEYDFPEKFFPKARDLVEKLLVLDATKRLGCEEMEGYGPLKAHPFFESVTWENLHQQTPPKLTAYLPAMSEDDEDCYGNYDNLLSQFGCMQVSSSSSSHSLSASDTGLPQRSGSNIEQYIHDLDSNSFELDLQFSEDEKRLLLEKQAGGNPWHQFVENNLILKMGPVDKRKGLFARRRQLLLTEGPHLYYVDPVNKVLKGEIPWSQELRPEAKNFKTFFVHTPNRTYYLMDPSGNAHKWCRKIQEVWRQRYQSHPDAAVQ

SMILES	Activity [1] [%]	EC50 [2] [µM]	Activity [3] [%]	Activity [4] [%]	Activity [5] [%]	Activity (Bos taurus) [%]	Activity [6] [%]	IC50 [7] [µM]	Activity [8] [%]	Activity (Saccharomyces cerevisiae) [%]	Activity [9] [%]	Activity [10] [%]	Activity [11] [%]	IC50 [12] [µM]	IC50 [13] [µM]	Activity [14] [%]	IC50 [15] [µM]	IC50 [16] [µM]	Activity [17] [%]	IC50 [18] [µM]	also measured
O=C1NC(=O)C2=C1c1cn(c3ncccc13)CCOCCOCCOCCn1cc2c2cccnc21	90	0.06	130	100	90	88	67	> 10	101	84	67	129	97	1.16	> 10	97	> 10	> 10	85	> 10	Activity [19]: 99%; Activity [20]: 91%; Activity [21]: 15%; Activity [22]: 87%; Activity [23]: 58%; Activity [24]: 61%; Activity [25]: 92%; Activity [26]: 84%; Activity [27]: 194%; Activity [28]: 84%; Activity [29]: 107%; Activity [30]: 51%; Activity [31]: 92%; Activity [32]: 76%; Activity [33]: 93%; Activity [34]: 72%
O=C1NC(=O)C2=C1c1cn(c3ncccc13)CCOCCOCCOCCOCCn1cc2c2cccnc21	94	0.39	112	98	96	94	72	> 10	102	89	100	132	85	> 10	> 10	97	> 10	> 10	86	> 10	Activity [19]: 92%; Activity [20]: 97%; Activity [21]: 69%; Activity [22]: 85%; Activity [23]: 61%; Activity [24]: 89%; Activity [25]: 93%; Activity [26]: 88%; Activity [27]: 174%; Activity [28]: 86%; Activity [29]: 97%; Activity [30]: 94%; Activity [31]: 95%; Activity [32]: 97%; Activity [33]: 97%; Activity [34]: 97%
